Assay results: ChEMBL document CHEMBL4325879, “Optimization of substituted cinnamic acyl sulfonamide derivatives as tubulin polymerization inhibitors with anticancer activity” (Bioorg Med Chem Lett, 2018)
≈ marks a conversion by molar mass, not a printed value.

How the values were obtained:
MCF7 = experiment: Antiproliferative activity against human MCF7 cells after 48 hrs by MTT assay; format: functional, cell-based; settings: MCF7, 48 h
Outline: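 MCF-7 human breast cancer cells exposed to compounds for 48 h. Cytotoxicity read by MTT assay. IC50 taken as the concentration giving 50% inhibition of cell growth.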

Tubulin = Tubulin (Bos taurus, UniProt Q6B856+Q862L2+Q862F3); experiment: Inhibition of bovine brain tubulin polymerization after 20 mins in presence of GTP by spectrophotometric analysis

IC50 (MCF7)	IC50 (Tubulin)	pIC50 (Tubulin)	SMILES
2.16 µg/mL (≈ 6.25 µM)	5.47 µM	5.262	O=C(/C=C/c1ccc2c(c1)OCCO2)NS(=O)(=O)c1ccccc1
> 100 µg/mL	> 100 µM	–	O=C(/C=C/c1ccc2c(c1)OCCCO2)NS(=O)(=O)c1ccc(Br)cc1
48.9 µg/mL (≈ 142 µM)	40.85 µM	4.389	Cc1ccc(S(=O)(=O)NC(=O)/C=C/c2ccc3c(c2)OCO3)cc1
0.17 µg/mL (≈ 0.513 µM)	0.88 µM	6.056	O=C(/C=C/c1ccc2c(c1)OCO2)NS(=O)(=O)c1ccccc1
> 100 µg/mL	> 100 µM	–	O=C(/C=C/c1ccc2c(c1)OCCCO2)NS(=O)(=O)c1ccc(Cl)cc1
53.9 µg/mL (≈ 150 µM)	49.01 µM	4.31	O=C(/C=C/c1ccc2c(c1)OCCCO2)NS(=O)(=O)c1ccccc1
89 µg/mL (≈ 217 µM)	51.59 µM	4.288	O=C(/C=C/c1ccc2c(c1)OCO2)NS(=O)(=O)c1ccc(Br)cc1
> 100 µg/mL	> 100 µM	–	O=C(/C=C/c1ccc2c(c1)OCCO2)NS(=O)(=O)c1ccc(Br)cc1
74 µg/mL (≈ 212 µM)	76.9 µM	4.114	O=C(/C=C/c1ccc2c(c1)OCO2)NS(=O)(=O)c1ccc(F)cc1
> 100 µg/mL	> 100 µM	–	O=C(/C=C/c1ccc2c(c1)OCCCO2)NS(=O)(=O)c1ccc(F)cc1
> 100 µg/mL	> 100 µM	–	Cc1ccc(S(=O)(=O)NC(=O)/C=C/c2ccc3c(c2)OCCCO3)cc1
51.3 µg/mL (≈ 135 µM)	87.92 µM	4.056	O=C(/C=C/c1ccc2c(c1)OCCO2)NS(=O)(=O)c1ccc(Cl)cc1
> 100 µg/mL	93.33 µM	4.03	Cc1ccc(S(=O)(=O)NC(=O)/C=C/c2ccc3c(c2)OCCO3)cc1
52.1 µg/mL (≈ 143 µM)	27.46 µM	4.562	O=C(/C=C/c1ccc2c(c1)OCCO2)NS(=O)(=O)c1ccc(F)cc1
47.3 µg/mL (≈ 129 µM)	94.72 µM	4.024	O=C(/C=C/c1ccc2c(c1)OCO2)NS(=O)(=O)c1ccc(Cl)cc1

SMILES	IC50 (MCF7)	IC50 (Tubulin)	pIC50 (Tubulin)
COc1cc2c(c(OC)c1OC)-c1ccc(OC)c(=O)cc1[C@@H](NC(C)=O)CC2 [COLCHICINE]	0.33 µg/mL (≈ 0.826 µM)	–	–
